Numbering of substitutions follows the chain as printed.
What was measured:
Settings in all cases: stereoisomer not certain
OR2W3 (Homo sapiens) = target: T1, OR2W3 (Homo sapiens) (UniProt Q7Z3T1)
T1 sequence (whole entry): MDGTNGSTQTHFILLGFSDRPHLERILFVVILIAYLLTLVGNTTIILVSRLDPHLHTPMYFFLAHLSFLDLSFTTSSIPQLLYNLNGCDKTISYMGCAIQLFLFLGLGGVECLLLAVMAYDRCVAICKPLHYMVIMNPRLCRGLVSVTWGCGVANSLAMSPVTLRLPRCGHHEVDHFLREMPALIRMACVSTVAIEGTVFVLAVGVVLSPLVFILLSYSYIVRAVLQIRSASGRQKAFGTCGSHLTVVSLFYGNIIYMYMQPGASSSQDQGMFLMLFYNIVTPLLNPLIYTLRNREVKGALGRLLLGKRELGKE
In short: (§1)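 Each receptor–molecule pair is labelled responsive or non-responsive (inactive) according to whether the original authors judged the measured signal statistically different from baseline. The data were taken from the main text and supplementary material of published papers and checked for typos and inconsistencies. Assay methods differed by source, with transient luciferase assays in mammalian cell lines being common.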

OR2W5P (Homo sapiens) = target: T2, OR2W5P (Homo sapiens) (UniProt A6NFC9)
T2 sequence (whole entry): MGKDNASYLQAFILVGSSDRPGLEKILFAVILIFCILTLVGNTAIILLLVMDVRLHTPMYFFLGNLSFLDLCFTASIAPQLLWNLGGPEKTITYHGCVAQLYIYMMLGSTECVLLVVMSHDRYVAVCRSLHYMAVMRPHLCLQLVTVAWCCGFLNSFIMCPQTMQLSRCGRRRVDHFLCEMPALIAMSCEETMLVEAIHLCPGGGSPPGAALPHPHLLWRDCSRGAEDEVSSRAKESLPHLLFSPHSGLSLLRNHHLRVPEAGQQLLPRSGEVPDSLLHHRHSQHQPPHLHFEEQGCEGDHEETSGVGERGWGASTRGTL
In short: as §1

OR2Y1 (Homo sapiens) = target: T3, OR2Y1 (Homo sapiens) (UniProt Q8NGV0)
T3 sequence (whole entry): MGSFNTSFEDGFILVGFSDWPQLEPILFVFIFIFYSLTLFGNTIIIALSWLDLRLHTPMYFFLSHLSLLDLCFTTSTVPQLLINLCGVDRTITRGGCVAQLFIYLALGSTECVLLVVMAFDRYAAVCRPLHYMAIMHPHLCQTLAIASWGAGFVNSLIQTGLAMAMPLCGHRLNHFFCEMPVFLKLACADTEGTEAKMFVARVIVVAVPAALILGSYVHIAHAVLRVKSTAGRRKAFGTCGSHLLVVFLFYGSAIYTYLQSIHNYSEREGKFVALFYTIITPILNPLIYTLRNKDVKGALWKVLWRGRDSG
In short: as §1

OR2Y1 = test system: T4, OR2Y1
T4 sequence (whole entry): T3 sequence (whole entry) with V200L
In short: as §1

OR2Z1 (Homo sapiens) = target: T5, OR2Z1 (Homo sapiens) (UniProt Q8NG97)
T5 sequence (whole entry): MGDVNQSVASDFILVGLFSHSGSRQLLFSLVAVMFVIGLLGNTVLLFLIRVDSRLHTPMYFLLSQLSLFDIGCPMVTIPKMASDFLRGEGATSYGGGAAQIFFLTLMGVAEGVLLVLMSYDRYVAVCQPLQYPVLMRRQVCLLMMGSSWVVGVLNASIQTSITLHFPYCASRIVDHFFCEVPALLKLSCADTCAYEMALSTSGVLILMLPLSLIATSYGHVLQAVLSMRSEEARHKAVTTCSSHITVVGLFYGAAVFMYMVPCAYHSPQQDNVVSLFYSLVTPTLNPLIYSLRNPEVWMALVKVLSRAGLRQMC
In short: as §1

OR3A1 (Homo sapiens) = target: T6, OR3A1 (Homo sapiens) (UniProt P47881)
T6 sequence (whole entry): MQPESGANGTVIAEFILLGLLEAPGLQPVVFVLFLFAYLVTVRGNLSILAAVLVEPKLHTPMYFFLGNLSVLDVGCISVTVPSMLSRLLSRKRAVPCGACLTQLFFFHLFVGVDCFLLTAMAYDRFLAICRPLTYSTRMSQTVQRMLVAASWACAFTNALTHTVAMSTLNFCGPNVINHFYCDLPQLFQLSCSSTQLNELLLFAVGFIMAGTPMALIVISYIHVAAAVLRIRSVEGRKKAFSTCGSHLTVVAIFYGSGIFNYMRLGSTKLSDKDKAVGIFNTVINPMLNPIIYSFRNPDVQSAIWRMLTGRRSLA
In short: as §1

OR3A1 = test system: T7, OR3A1
T7 sequence (whole entry): T6 sequence (whole entry) with R125Q
In short: as §1

OR3A2 (Homo sapiens) = target: T8, OR3A2 (Homo sapiens) (UniProt P47893)
T8 sequence (whole entry): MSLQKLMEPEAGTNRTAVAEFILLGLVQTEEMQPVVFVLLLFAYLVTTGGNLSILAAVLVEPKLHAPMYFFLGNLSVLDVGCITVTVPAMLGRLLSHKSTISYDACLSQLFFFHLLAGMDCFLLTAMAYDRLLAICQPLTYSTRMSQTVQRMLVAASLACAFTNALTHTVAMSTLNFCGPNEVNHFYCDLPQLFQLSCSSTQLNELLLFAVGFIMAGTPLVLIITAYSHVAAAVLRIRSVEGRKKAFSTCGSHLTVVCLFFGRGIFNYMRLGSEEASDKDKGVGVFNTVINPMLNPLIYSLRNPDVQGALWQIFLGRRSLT
In short: as §1

OR3A2 R317K = test system: T9, OR3A2 R317K
T9 sequence (whole entry): T8 sequence (whole entry) with R317K
In short: as §1

OR3A3 (Homo sapiens) = target: T10, OR3A3 (Homo sapiens) (UniProt P47888)
T10 sequence (whole entry): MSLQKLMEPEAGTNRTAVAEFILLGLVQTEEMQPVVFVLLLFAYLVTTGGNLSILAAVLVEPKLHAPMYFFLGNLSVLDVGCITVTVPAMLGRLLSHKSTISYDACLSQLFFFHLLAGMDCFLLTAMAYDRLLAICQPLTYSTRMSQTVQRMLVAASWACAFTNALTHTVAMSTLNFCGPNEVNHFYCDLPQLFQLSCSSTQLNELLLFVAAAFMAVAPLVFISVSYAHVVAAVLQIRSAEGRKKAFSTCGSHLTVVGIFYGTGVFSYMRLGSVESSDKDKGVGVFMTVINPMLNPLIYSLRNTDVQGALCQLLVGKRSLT
In short: as §1

Measured: odorant receptor agonist call;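 further: active if original authors judged signal statistically different from baseline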

CCCC(S)CCOC(C)=O (stereo not drawn)
inactive: all assays above

OCCc1ccccc1
inactive: OR3A1 (Homo sapiens)

CC(=O)CCc1ccc(O)cc1
inactive: OR3A1 (Homo sapiens)

CC(C=O)=Cc1ccccc1
inactive: OR3A1 (Homo sapiens)

CCC(S)C(C)CO (stereo not drawn)
not listed: OR2Y1 | OR3A1 | OR3A2 R317K
inactive: all other assays above

CC(=O)OCc1ccc2c(c1)OCO2
inactive: OR3A1 (Homo sapiens)

CCCCCC(=O)C(C)C(C)=O (stereo not drawn)
not listed: OR2Y1 | OR3A1 | OR3A2 R317K
inactive: all other assays above

CCCCC(S)C(C)CO (stereo not drawn)
not listed: OR2Y1 | OR3A1 | OR3A2 R317K
inactive: all other assays above

CC1=C(O)C(=O)OC1C (stereo not drawn)
inactive: all assays above

CCCCCCC=CCCC=O
inactive: all assays above

CC1=NC(C)C(C)S1 (stereo not drawn)
inactive: all assays above

CC(=O)c1c(C)c([N+](=O)[O-])c(C(C)(C)C)c([N+](=O)[O-])c1C
inactive: OR2W3 (Homo sapiens) | OR2Y1 (Homo sapiens) | OR2Z1 (Homo sapiens) | OR3A1 (Homo sapiens) | OR3A2 (Homo sapiens) | OR3A3 (Homo sapiens)

O=CCCc1ccccc1
inactive: OR3A1 (Homo sapiens)

CCC1OC(=O)C(O)=C1C (stereo not drawn)
inactive: all assays above

CC(C)CC=O
inactive: OR3A1 (Homo sapiens)
